# Results pooled from the literature.
# DPP4: Dipeptidyl peptidase 4 (DPP4, Homo sapiens, UniProt P27487)
# CDK1: Cyclin-dependent kinase 1 (CDK1, Homo sapiens, UniProt P06493)
SMILES,target,read-out,mode,technique,tested at,quantity,result
Cn1c(=O)cc(N2CCC(N)CC2)n(Cc2nc3ccc(Br)cc3c(=O)n2-c2ccccc2)c1=O,DPP4,enzyme activity,inhibitor,,20 µM,inhibition,12.9%
CNc1ncc2c(/C=C/C(=O)N3CCC(OC)CC3)nn(Cc3cccc(C(F)(F)F)c3)c2n1,"RAC-alpha serine/threonine-protein kinase (AKT1, Homo sapiens, UniProt P31749)",enzyme activity,inhibitor,radiometric,1 µM,remaining activity,101%
Cn1c(=O)cc(N2CCC(N)CC2)n(Cc2nc3ccccc3c(=O)n2-c2cccc(C(F)(F)F)c2)c1=O,DPP4,enzyme activity,inhibitor,,20 µM,inhibition,25.6%
CCO[C@@H](Cc1ccc(OCCc2ccc(OS(C)(=O)=O)cc2)cc1)C(=O)O,CDK1,enzyme activity,inhibitor,ADP detection,100 µM,inhibition,96.9%
CN(C)c1ncnc2c1ncn2[C@@H]1O[C@H](CCl)[C@@H](NC(=O)[C@H](CSC(c2ccccc2)c2ccccc2)NC(=O)OC(C)(C)C)[C@H]1O,"Aminopeptidase N (ANPEP, Homo sapiens, UniProt P15144)",enzyme activity,inhibitor,fluorescence,10 µM,inhibition,4.6%
CC(=O)c1c(C)c2cnc(Nc3ccc(N4CCNCC4)cn3)nc2n(C2CCCC2)c1=O,"Cyclin-dependent kinase 9 (CDK9, Homo sapiens, UniProt P50750)",enzyme activity,inhibitor,ADP detection,1 µM,activity vs control,106%
O=C1NC(=NCc2cccs2)S/C1=C\c1ccc2ncccc2c1,CDK1,enzyme activity,inhibitor,ADP detection,10 µM,inhibition,100%
C=CC(=O)N1CCC(COCC(=O)N2CCN(c3nc(-c4cnc(N)nc4C(F)F)nc(N4CCOC[C@@H]4C)n3)CC2)CC1,"Calcium/calmodulin-dependent protein kinase kinase 2 (CAMKK2, Homo sapiens, UniProt Q96RR4)",binding,,competition with immobilised ligand,1 µM,remaining binding,99%
Cn1c(=O)cc(N2CCC(N)CC2)n(Cc2nc3ccccc3c(=O)n2-c2ccc(F)c(Cl)c2)c1=O,DPP4,enzyme activity,inhibitor,,20 µM,inhibition,32.5%
O=C(Cn1cc(C=CC(=O)c2ccc(F)cc2)nn1)Nc1nc(-c2ccccc2)cs1,"Stromelysin-2 (Homo sapiens, UniProt P09238)",enzyme activity,inhibitor,,0.5 µM,inhibition,82.4%
Cc1cc([C@@H](C)Nc2ccccc2C(=O)O)c2nc(N3CCC(F)(F)CC3)c(C#N)c(=O)n2c1,"Mitogen-activated protein kinase 3 (MAPK3, Homo sapiens, UniProt P27361)",binding,,competition with immobilised ligand,1 µM,remaining binding,100%
Cc1cc2cc(Oc3ccnc(Nc4cccc(CS(=O)(=O)NCCN(C)C)c4)n3)ccc2[nH]1,CDK1,enzyme activity,inhibitor,ADP detection,10 µM,inhibition,51.5%
COc1cc(-c2cncc3c2CN(C)Cc2cc(N4CCNCC4)ccc2-3)cc(OC)c1OC,"Ephrin type-A receptor 2 (EPHA2, Homo sapiens, UniProt P29317)",enzyme activity,inhibitor,,1 µM,remaining activity,103%
